In the library only some 2% were active in any assay of this set; here they are far more common.
RAD52 inh: RAD52 (human) annealing inhibition | P43351 | recombinant RAD52 DNA annealing, FRET fluorescence | inhibition, % at 18.7 µM | hit rate 0.46% among 360,000;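 active = every replicate showing at least 50% inhibition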
RAD54 inh: blocks human RAD54 Holliday junction branch migration; Q92698; FAM/BHQ fluorescence; inhibition, % at 10.4 µM; hit rate 0.14% among 360,000;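 active = mean normalized replicate activity at least 40 and at least half of replicates scoring 40 or more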;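 also: 0% = median of neutral control wells and 100% = median of positive control wells; inhibitors cause a drop in the FAM fluorescence signal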
E-sel inducer: E-selectin induction on HUVECs; HUVEC E-selectin immunofluorescence imaging; normalized: neutral wells 0, TNF-alpha wells 100; hit rate 0.37% among 260,000; activation, % at 7.58 µM;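 active = mean E-selectin-positive cell signal at least 10% of the positive control, reached in at least 60% of replicates, without over 20% cell loss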
Target sequence (P16581 whole entry, looked up): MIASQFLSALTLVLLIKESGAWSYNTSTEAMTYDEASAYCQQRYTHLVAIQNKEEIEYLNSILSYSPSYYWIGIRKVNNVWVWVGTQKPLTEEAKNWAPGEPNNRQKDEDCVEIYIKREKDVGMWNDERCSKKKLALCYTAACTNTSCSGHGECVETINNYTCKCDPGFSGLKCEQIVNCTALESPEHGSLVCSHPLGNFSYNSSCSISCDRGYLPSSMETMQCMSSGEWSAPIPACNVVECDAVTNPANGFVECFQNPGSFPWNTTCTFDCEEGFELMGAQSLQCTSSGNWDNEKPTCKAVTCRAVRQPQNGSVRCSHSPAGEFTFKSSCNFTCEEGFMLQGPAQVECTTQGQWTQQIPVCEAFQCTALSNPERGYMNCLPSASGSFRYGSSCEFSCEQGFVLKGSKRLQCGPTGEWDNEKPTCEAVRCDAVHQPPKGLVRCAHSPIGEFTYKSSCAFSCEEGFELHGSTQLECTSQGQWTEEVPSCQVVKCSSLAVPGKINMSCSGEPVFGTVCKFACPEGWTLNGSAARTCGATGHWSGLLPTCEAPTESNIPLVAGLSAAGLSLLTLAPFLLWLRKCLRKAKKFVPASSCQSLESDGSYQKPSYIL
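Test system: HUVEC | Signal: Immunofluorescence imaging | Read-out: Percent E-selectin-positive cells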
rRNA inh HTS: selective bacterial rRNA inhibition in E. coli. GFP signal change (wild-type ribosome), % (concentration not given with the values). E. coli WT GFP vs humanized-ribosome RFP mutants, fluorescence, 24 h; stronger effect = lower value; DMSO median 0, no signal -100. AID 720706. hit rate 1.6% among 350,000;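 active = significant combined selectivity score with lowered wild-type GFP, culture density cut under 30%, mutant RFP and density less affected; inactive = any of these conditions unmet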
PglD DTNB: PglD (C. jejuni) enzyme inhibition; hit rate 0.098% among 360,000; purified PglD enzyme, DTNB colorimetric CoA detection; inhibition, % at 12.5 µM; in the data active = inhibition above about 16%, passing the limit was not always enough
XiGFP reactiv: activators of X-chromosome reactivation in mouse fibroblasts. XiGFP mouse fibroblasts, % GFP-positive cells imaging, 3 d; cells co-treated with 5-aza-dC sensitizer; scaled so ellipticine positive control = 100%. activation, % at 7.58 µM. hit rate 0.055% among 360,000. AID 743238;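 active = mean normalized replicate activation at least 10% and every replicate at or above 10%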;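 also: 0% = median of on-plate neutral control wells and 100% = ellipticine 6 µM median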
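assay system = SV40-immortalized XiGFP fibroblast cells, line 68-5-11 | buffer or medium = DMEM plus 5-aza-dC sensitizer | doses = single-point pinned compound dosing | times = 3-day compound exposure, then 15 min fixation at room temperature | benchmarks = positive control ellipticine, 6 µM final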
* hit, by the source's call; ? = inconclusive; nt = no result shown.

SMILES | RAD52 inh | RAD54 inh | E-sel inducer | rRNA inh HTS | PglD DTNB | XiGFP reactiv
COc1ccc(NC(=O)N(C)C[C@@H]2Oc3ccc(NC(=O)c4ccncc4)cc3CC(=O)N([C@H](C)CO)C[C@@H]2C)cc1 | -6 | 1 | 226* | 6 | 7 | 0
CCOC(=O)c1c(NC(=O)c2c(Br)cnn2C)c(C#N)nn1-c1ccccc1 | -8 | -4 | nt | -29* | 0 | nt
COC(=O)c1sc(-c2ccc(Cl)cc2)cc1N | -13 | -10 | 0 | -1 | 0 | 0
Cc1cc(C)c2c(c1)OC(=O)CC2c1ccc2c(c1)OCO2 (stereo unspecified) | 0 | 0 | 2 | -37 | 0 | 0
COc1ccc(NS(=O)(=O)c2ccc(-c3ccccn3)s2)cc1 | 4 | 1 | 2 | nt | 6 | 0
O=C(NCCN1CCC(n2c(=O)[nH]c3ccccc32)CC1)N1c2ccccc2Sc2ccccc21 | 40 | nt | 0 | -36* | nt | 0
COc1ccccc1-c1cn(CC[C@H]2CC[C@H](NC(=O)c3ccccc3F)[C@@H](CO)O2)nn1 | -1 | -10 | 0 | -5 | 0 | 0
COC(=O)COc1ccc(Cl)cc1C1Nc2ccccc2C(=O)N1c1ccc(OC)cc1 (stereo unspecified) | -1 | 4 | nt | -25* | -2 | nt
COc1cc2[nH]c(=S)nc(NC3CCCCCC3)c2cc1OC | 58* | nt | nt | -39 | nt | 0
COCCCNC(=O)C[C@H]1C[C@@]2(C(=O)OC)C(=C[C@H](COCc3ccccc3)O[C@@H]2C)N(Cc2ccc3c(c2)OCO3)C1=O | -21 | nt | 0 | 0 | nt | 0
Cc1[nH]c2c(C)cccc2c1CCNS(=O)(=O)c1cccc([N+](=O)[O-])c1 | -11 | nt | 0 | -18 | nt | 0
Cc1ccc(C(=O)NC(=C(Cl)Cl)S(=O)(=O)c2ccc(Cl)cc2)cc1 | -10 | nt | nt | -24* | nt | 0
COc1ccc(NS(=O)(=O)c2cc(NC(=O)c3cnccn3)ccc2OC)cc1Br | -18 | 3 | 0 | -31* | -4 | 0
O=C(Nc1ccc(Nc2ccccc2)cc1)c1ccc(Cl)cc1[N+](=O)[O-] | -7 | -1 | nt | -27* | 14 | 0
CNC[C@H]1Oc2ccc(N(C)C)cc2C(=O)N([C@@H](C)CO)C[C@H]1C | -7 | 2 | 129* | -2 | 4 | -1
Cc1ccc(C(=O)NNC(=O)CSc2nnc(CNc3ccc(F)cc3)n2C)cc1 | -3 | nt | 236* | 0 | nt | 0
C[C@@H]1CCCCO[C@H](CN(C)CC2CC2)[C@H](C)CN([C@@H](C)CO)C(=O)c2cc(NC(=O)NC3CCCCC3)ccc2O1 | 35 | 6 | 0 | 3 | -4 | 0
[N-]=[N+]=NC[C@H](Cc1ccccc1)N1CC[C@@H](OCc2ccccc2)CCC1=O | -15 | -13 | 0 | -25* | 1 | 0
COc1ccccc1NC(=O)N[C@@H]1CC[C@@H](CCNC(=O)c2ccc3c(c2)OCO3)O[C@H]1CO | -13 | -2 | 0 | -2 | -1 | 0
CC(=O)N1CC2(C1)[C@@H](c1ccccc1)[C@H](CO)N2C(=O)Cc1ccccc1 | -3 | nt | 0 | 7 | nt | 0
CC(CCCN(C)C)C(Cc1ccccc1)c1ccccc1 (stereo unspecified) | 26 | 4 | 0 | -47* | 2 | 0
O=S(=O)(c1ccccc1F)N1CCC(Oc2ccc(-n3cnnn3)cc2)CC1 | -9 | 12 | nt | -28* | 5 | 0
O=C(C[C@H]1C=C[C@H](NC(=O)c2ccc3c(c2)OCO3)[C@H](CO)O1)NCc1ccc(Oc2ccccc2)cc1 | 8 | nt | 0 | -7 | nt | 0
CCCNC(=O)N1C[C@@H](C)[C@H](OC)CN(C)C(=O)c2ccc(NC(C)=O)cc2OC[C@@H]1C | 3 | nt | 0 | 1 | nt | 1
O=C(/C=C/Nc1cccc(C(F)(F)F)c1)c1ccco1 | -10 | nt | nt | 5 | nt | 0
SMILES | RAD52 inh | RAD54 inh | E-sel inducer | rRNA inh HTS | PglD DTNB | XiGFP reactiv
COc1ccccc1NS(=O)(=O)c1cc(C(=O)Nc2ccc(S(=O)(=O)Nc3onc(C)c3C)cc2)ccc1C | -11 | 2 | nt | -21* | 4 | 0
O=C(NC[C@H]1CC[C@H]2[C@H](CN2Cc2ccccc2F)O1)C1CC1 | -7 | nt | nt | nt | nt | nt
C[C@H]1CN([C@@H](C)CO)C(=O)Cc2cc(NS(=O)(=O)c3cn(C)cn3)ccc2O[C@H]1CN(C)Cc1ccc(C(=O)O)cc1 | -6 | 4 | -1 | 4 | -1 | 0
COc1cccc(-c2ccc(C3[C@@H]4CN(Cc5ccccn5)C[C@H]3N4)cc2)c1 (stereo partly specified) | nt | nt | 0 | -6 | nt | 0
Nc1cc(=O)[nH]c(N)n1 | -5 | -3 | ? | -13* | -3 | 0
CC(C)Oc1cccc(C(=O)NC(=S)Nc2ccc(N3CCN(C)CC3)cc2)c1 | 38 | 3 | nt | -18* | 4 | 0
C[C@@H]1CCCCO[C@H](CN(C)Cc2ccccc2)[C@@H](C)CN([C@@H](C)CO)C(=O)c2cc(NS(=O)(=O)c3ccc(Cl)cc3)ccc2O1 | 64* | -2 | nt | -13 | 1 | 0
Cc1[nH]c(=O)c(C(=O)/C=C/c2ccccc2F)c2c1CCCC2 | -14 | -1 | nt | -18* | 4 | nt
CN(C)CCN(C(=O)c1cccc(Cl)c1)c1nc2c(Cl)cccc2s1 | nt | 16 | 0 | nt | 3 | 0
O=C(Oc1c(-c2ccccc2)c(=O)n2c3c(cccc13)CC2)c1ccccc1 | -9 | 4 | 0 | -28* | -1 | 0
CC(Oc1ccc(Cl)cc1Cl)C(=O)Nn1cnnc1 (stereo unspecified) | nt | 1 | nt | nt | 3 | nt
COc1ccc(C(=O)Oc2cc3c4c(c2)C(C)=CC(C)(C)N4C(=O)C3=O)cc1OC | nt | nt | 0 | nt | nt | 0
CCCCCC(=O)NNC(=S)NC(=O)c1ccccc1[N+](=O)[O-] | -23 | nt | nt | -32* | nt | 0
CCOC(=O)c1c(C)nc(C)c(C(=O)OCC)c1-c1cccnc1 | 8 | -9 | 0 | 4 | -3 | 0
CC(=O)c1c(NCc2ccccc2)nc(=O)n(-c2ccccc2)c1C | nt | 8 | nt | nt | 3 | nt
CC(C)NC(=O)Nc1ccc2c(c1)CC(=O)N([C@@H](C)CO)C[C@@H](C)[C@H](CN(C)S(=O)(=O)c1cccs1)O2 | -5 | 0 | 0 | 1 | -6 | 0
C[C@@H]1CN([C@H](C)CO)C(=O)Cc2cc(NC(=O)C3CC3)ccc2O[C@@H]1CN(C)S(=O)(=O)c1ccc(F)cc1 | 8 | 9 | 0 | 4 | -12 | 0
COc1ccc(Nc2cc(C(=O)NCCCN3CCOCC3)c3ccccc3n2)cc1OC | nt | -4 | nt | nt | 2 | nt
